SENP8 block-1: SENP8 protease inhibitors, primary screen, biochemical, luminescence. inhibition, % at 10 µM. 1.2% of 330,000 active. purified SENP8, Z-RLRGG-aminoluciferin cleavage. Sentrin-specific protease 8 (Homo sapiens), Q96LD8; in the data active means inhibition above about 50%
Apaf-1 inh: inhibitors of human Apaf-1 apoptosome, primary screen, biochemical, DEVD-Rh110 fluorescence, uHTS | Apoptotic protease-activating factor 1 (Homo sapiens), O14727 | reconstituted apoptosome caspase-3 activity | inhibition, % at 20 µM | 0.71% of 330,000 active; active means inhibition of at least 40% at 20 µM;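 further: plate controls were DMSO wells for no effect and DEVD-CHO caspase inhibitor wells for full effect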
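Material: reconstituted apoptosome with Apaf-1, cytochrome c, caspase-9, procaspase-3, dATP. Technique: Rh110 fluorescence intensity. Buffer or medium: pH 7.5 Hepes buffer with CHAPS, BSA, DTT. Times: 30 min plus 50 min, RT.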
UBC13 inh: UBC13 polyubiquitin chain formation inhibitors, primary screen, biochemical, TR-FRET, uHTS; Ubiquitin-conjugating enzyme E2 N (Homo sapiens), P61088; 0.47% of 330,000 active; AID 485273, 2010; inhibition, % at 20 µM; in the data active means inhibition above about 45%, passing the limit was not always enough
Target sequence (P61088 whole entry, looked up): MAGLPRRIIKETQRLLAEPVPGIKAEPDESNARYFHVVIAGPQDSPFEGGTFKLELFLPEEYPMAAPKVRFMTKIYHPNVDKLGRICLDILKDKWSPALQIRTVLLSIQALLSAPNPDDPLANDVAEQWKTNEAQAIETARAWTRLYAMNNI
SENP7 inh: SENP7 protease inhibitors, primary screen, biochemical, luminescence, uHTS; Sentrin-specific protease 7 (Homo sapiens), Q9BQF6; recombinant SENP7, Z-RLRGG-aminoluciferin luminescence, 40 min; inhibition, % at 5 µM; 1.5% of 330,000 active; AID 434973, 2010;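 active means inhibition above about 50% at the single test dose, limit read from the data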;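 further: plate controls were DMSO with enzyme for no effect and no enzyme buffer wells for full effect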
SENP8 block-2: human SENP8 protease inhibitors, primary screen, biochemical, fluorescence, Nedd8 protein substrate, uHTS; recombinant SENP8; inhibition, % at 20 µM; 0.64% of 360,000 active; Sentrin-specific protease 8 (Homo sapiens), Q96LD8; AID 602440, 2012; in the data active means inhibition mostly above about 40%, no sharp cut-off; inactive means mostly below about 27%
SENP6 inh: SENP6 protease inhibitors, primary screen, biochemical, luminescence, uHTS; inhibition, % at 10 µM; 1.8% of 330,000 active; Sentrin-specific protease 6 (Homo sapiens), Q9GZR1; Recombinant SENP6 catalytic domain, aminoluciferin luminescence;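 active means inhibition above about 50% at the single tested dose, limit read from the data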;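 further: plate controls were DMSO wells with enzyme for no effect and DMSO wells lacking enzyme for full effect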
Target sequence (Q9GZR1 628-1112 limits assumed): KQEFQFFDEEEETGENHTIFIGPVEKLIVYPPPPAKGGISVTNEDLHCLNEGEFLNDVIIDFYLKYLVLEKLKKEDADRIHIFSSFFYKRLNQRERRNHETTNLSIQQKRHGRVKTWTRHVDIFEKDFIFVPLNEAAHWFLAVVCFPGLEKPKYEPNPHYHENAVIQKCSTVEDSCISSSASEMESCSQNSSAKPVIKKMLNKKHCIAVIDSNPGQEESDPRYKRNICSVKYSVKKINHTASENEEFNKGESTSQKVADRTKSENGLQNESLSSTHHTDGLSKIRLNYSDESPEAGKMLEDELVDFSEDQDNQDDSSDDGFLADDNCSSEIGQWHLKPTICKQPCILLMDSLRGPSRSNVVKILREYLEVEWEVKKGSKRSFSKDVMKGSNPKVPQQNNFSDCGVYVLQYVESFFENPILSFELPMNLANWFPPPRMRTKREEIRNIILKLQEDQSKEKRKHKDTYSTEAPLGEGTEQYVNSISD
SENP8 conf: SENP8 protease inhibitors, retest, confirmation, biochemical, luminescence, single concentration. shares compounds with SENP7 inh. Recombinant SENP8, Z-RLRGG-aminoluciferin luminescence, 60 min. inhibition, % at 12.5 µM. 40% of 6,200 active. AID 488912, 2010;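 active means mean inhibition across replicates above about 50%, limit read from the data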
SENP6 conf: SENP6 protease inhibitors, confirmation, biochemical, luminescence, single concentration. 58% of 6,200 active. shares compounds with SENP7 inh. inhibition, % at 12.5 µM. AID 488915, 2010. recombinant SENP6, Z-RLRGG-aminoluciferin luminescence
SENP7 confirm: SENP7 protease inhibitors, retest, confirmation, biochemical, luminescence, single concentration | shares compounds with SENP7 inh | recombinant SENP7, Z-RLRGG-aminoluciferin luminescence, 40 min | inhibition, % at 12.5 µM | 69% of 6,200 active | AID 488917, 2010
Casp3 SENP sel: caspase-3 protease inhibitors, confirmation, selectivity assay for SENP inhibitor project, biochemical, single concentration. inhibition, % at 12.5 µM. 60% of 6,200 active. purified caspase-3, Z-DEVD-aminoluciferin luminescence, 60 min. shares compounds with SENP7 inh;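 active means mean inhibition above about 50%, limit read from the data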;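 further: plate controls were enzyme with DMSO for no effect and wells without caspase-3 for full effect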
Luc interf: interferes with luciferase luminescence in SENP counter-screen; 39% of 6,200 active; Pre-incubated SENP8/Z-RLRGG-aminoluciferin, luciferase luminescence interference; AID 488919; shares compounds with SENP7 inh; inhibition, % at 12.5 µM;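 active means mean inhibition above about 50% when retested at one dose, limit read from the data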;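 further: plate controls were DMSO wells with completed reaction for no effect and substrate without enzyme for full effect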
Starred values were filed as active, the others as inactive; i = inactive; . = no result shown. Compounds with a hit are over-represented: about 3.1% of the library has one in this group of screens.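 How the source made its calls, unless noted: active means mean inhibition above about 50% in the one-dose retest (limit read from the data); inactive means the rest.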

SMILES	SENP8 block-1	Apaf-1 inh	UBC13 inh	SENP7 inh	SENP8 block-2	SENP6 inh	SENP8 conf	SENP6 conf	SENP7 confirm	Casp3 SENP sel	Luc interf
COCCNC(=O)CN(C(=O)c1ccc(N2CCCC2)nc1)c1ccc(F)c(Cl)c1	56*	5	-4	1	-5	51*	13	10	12	4	7
Cc1c(C(=O)O)cccc1-c1ccc(/C=C2/NC(=O)N(c3ccccc3)C2=O)o1	60*	8	-6	-1	-409	64*	-10	79*	92*	16	12
CSC1=N/C(=C\c2ccc(F)cc2)C(=O)S1	-9	2	1	4	-8	-26	.	.	.	.	.
COc1cc(OC)c2c(-c3ccccc3)cc(=O)oc2c1C(CCN1CCCCC1)c1ccc2c(c1)OCO2 (stereo not drawn)	-19	37	25	8	-68	-37	.	.	.	.	.
COc1ccc(CN2C(=O)C(CC(=O)NCC3CCCCC3)CC(C(=O)N3CCOCC3)=C2C)cc1 (stereo not drawn)	.	.	.	.	1	.	.	.	.	.	.
O=C(COc1ccccc1)OCC(=O)c1ccc(O)cc1O	-8	-3	5	9	4	4	.	.	.	.	.
Nc1nccc(-c2cc(-c3ccc(Cl)cc3Cl)no2)n1	92*	21	3	95*	-208	95*	80*	87*	91*	76*	42
COC(=O)N1CCN(c2ccc(Cl)c(Cl)c2)CC1	-5	-8	18	3	19	-8	.	.	.	.	.
Clc1ccc2nc3ccccc3cc2c1	.	.	.	.	-306	.	.	.	.	.	.
CS/C(Nc1cc(Cl)ccc1Cl)=C(/C#N)C(=O)c1ccco1	94*	3	-15	89*	11	97*	92*	94*	98*	91*	97*
CCOC(=O)[C@]12CCCC=C1N(CCc1ccc(OC)c(OC)c1)C(=O)[C@H](CC(=O)N1CCSCC1)C2	.	.	.	.	19	.	.	.	.	.	.
O=C(Nc1ccc(-c2nc3ccccc3[nH]2)cc1)C1CCCO1 (stereo not drawn)	88*	4	5	93*	-95	87*	92*	92*	99*	96*	79*
COc1cc(/C=C/c2ccc3cccc(O)c3n2)cc(Cl)c1OC	47	16	-38	55*	-63	58*	-15	23	-3	13	5
Cn1c(NC(=O)c2ccc(F)cc2)nc2ccccc21	65*	4	20	78*	-36	80*	46	75*	95*	86*	17
c1coc(-c2nnc(-c3ccc4c(c3)OCO4)o2)c1	28	4	23	48	.	41	.	.	.	.	.
CC1=C(C(=O)N2CCOCC2)CC(CC(=O)NCCc2ccccn2)C(=O)N1Cc1ccc(C(C)(C)C)cc1 (stereo not drawn)	.	.	.	.	6	.	.	.	.	.	.
Cc1ccc(NC(=O)c2cnn(-c3ccccc3)c2C)cc1C	77*	13	-13	90*	16	85*	5	86*	97*	80*	40
Clc1ccc(OCc2nc(-c3ccccn3)no2)c(Br)c1	91*	12	-5	90*	6	95*	82*	95*	99*	86*	75*
CCCCC[C@@H](C)N1C[C@@H](COCc2ccccc2)Oc2cc(N3CCC[C@H]3COC)ccc2S1(=O)=O	.	.	.	.	8	.	.	.	.	.	.
O=[N+]([O-])c1ccc(/C=N/Nc2ccccn2)cc1	-18	8	-39	15	30	-12	.	.	.	.	.
COc1ccccc1/C=C/c1nc(C#N)c(N(C)C)o1	46	0	7	30	i	57*	20	57*	42	53*	10
CCCNC(=O)C1(C)CCCN(C(=O)c2ccc(C)c(F)c2)C1 (stereo not drawn)	.	.	.	.	-7	.	.	.	.	.	.
CCN(CC)C(=O)c1cccc(-c2csc(C(O)c3cccc(Cl)c3)n2)c1 (stereo not drawn)	.	.	.	.	-2	.	.	.	.	.	.
Cc1cnc(CNc2nc3cc(-c4ccccc4C)sc3c(=O)n2C)cn1	.	.	.	.	-19	.	.	.	.	.	.
Cc1cccc(C(=O)Nc2cccc(C(=O)N/N=C/c3ccc4c(c3)OCO4)c2)c1	34	10	1	-7	-148	50*	58*	46	46	47	26
SMILES	SENP8 block-1	Apaf-1 inh	UBC13 inh	SENP7 inh	SENP8 block-2	SENP6 inh	SENP8 conf	SENP6 conf	SENP7 confirm	Casp3 SENP sel	Luc interf
Cc1ccc(C(=O)Nc2scc(-c3ccccc3)c2C(=O)O)o1	66*	-2	-5	57*	-253	50	86*	85*	96*	92*	82*
NC(=O)c1ccc(C(=O)N/N=C/c2cccc(Oc3ccccc3)c2)cc1	7	6	-2	3	4	-1	.	.	.	.	.
O=C(Nc1ccc(Cl)cc1Cl)c1ccc(Br)o1	55*	-2	2	46	33	69*	-26	-15	2	-6	-6
CCc1nc2c(OCCC3CCCCC3)cccn2c1N(C)C(=O)c1ccc(OC)cc1	.	.	.	.	17	.	.	.	.	.	.
C[C@H]1CN([C@@H](C)CO)C(=O)CCCn2nncc2CO[C@H]1CN(C)C(=O)Cc1ccccc1	.	.	.	.	9	.	.	.	.	.	.
CCOc1ccc(NC(=O)Nc2cccnc2)cc1	22	-12	13	58*	18	60*	22	24	75*	74*	47
O=[N+]([O-])c1c(NCCCO)cc(Sc2ccc(Cl)cc2)c2nonc12	.	.	.	.	28	.	.	.	.	.	.
[O-][n+]1c(/C=C/c2ccccc2)ccc2ccccc21	11	18	8	68*	-36	77*	92*	92*	100*	91*	89*

Screens as filed in PubChem.
